ChEMBL document CHEMBL2163285, “Chrolactomycins from the actinomycete actinospica” (2012)
Values after ≈ are worked out from the molar mass of the structure shown.

How the values were obtained:
Assay type in all cases: functional
Streptococcus pyogenes = test: Antimicrobial activity against Streptococcus pyogenes 49 assessed as growth inhibition after 20 to 24 hrs by broth microdilution method
Procedure, shortened: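 Streptococcus pyogenes was grown in Todd Hewitt broth and tested by CLSI broth microdilution. The MIC is the lowest concentration causing complete suppression of visible growth.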

Staphylococcus aureus [1] = test: Antimicrobial activity against Staphylococcus aureus ATCC 6538P assessed as growth inhibition after 20 to 24 hrs by broth microdilution method
Procedure, shortened: (§1)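 CLSI broth microdilution in Mueller Hinton broth supplemented with 20 mg/L CaCl2 and 10 mg/L MgCl2. Cells from frozen stocks were seeded at 5 × 10^5 cfu/mL and incubated at 37 °C, then read after 20−24 h. The MIC is the lowest concentration giving complete suppression of visible growth.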

Staphylococcus aureus [2] = test: Antimicrobial activity against Staphylococcus aureus ATCC 29213 assessed as growth inhibition after 20 to 24 hrs by broth microdilution method; procedure, shortened: as §1
Bacillus subtilis = test: Antimicrobial activity against Bacillus subtilis 168 assessed as growth inhibition after 20 to 24 hrs by broth microdilution method; procedure, shortened: as §1
Micrococcus luteus = test: Antimicrobial activity against Micrococcus luteus 108 assessed as growth inhibition after 20 to 24 hrs by broth microdilution method; procedure, shortened: as §1

Structure (SMILES)	MIC (Streptococcus pyogenes) [µg/mL]	MIC (Staphylococcus aureus [1]) [µg/mL]	MIC (Staphylococcus aureus [2]) [µg/mL]	MIC (Bacillus subtilis) [µg/mL]	MIC (Micrococcus luteus) [µg/mL]
C=C1C(=O)[C@]2(OC)C(=O)O[C@@]34C[C@H](C)C(C(=O)O)=C[C@@H]3CCC[C@@H](C)C[C@@H](C)[C@H]1O[C@H]24 (relative stereo)	16 (≈ 37 µM)	2 (≈ 4.62 µM)	2 (≈ 4.62 µM)	8 (≈ 18.5 µM)	8 (≈ 18.5 µM)
C=C1C(=O)[C@]2(OC)C(=O)O[C@@]34C[C@H](C)C(C(=O)O)=C[C@@H]3CCC[C@@H](C)[C@H](O)[C@@H](C)[C@H]1O[C@H]24 (relative stereo)	8 (≈ 17.8 µM)	32 (≈ 71.3 µM)	64 (≈ 143 µM)	128 (≈ 285 µM)	8 (≈ 17.8 µM)
CN[C@H](CC(C)C)C(=O)N[C@H]1C(=O)N[C@@H](CC(N)=O)C(=O)N[C@H]2C(=O)N[C@H]3C(=O)N[C@H](C(=O)N[C@H](C(=O)O)c4cc(O)cc(O)c4-c4cc3ccc4O)[C@H](O)c3ccc(c(Cl)c3)Oc3cc2cc(c3O[C@@H]2O[C@H](CO)[C@@H](O)[C@H](O)[C@H]2O[C@H]2C[C@](C)(N)[C@H](O)[C@H](C)O2)Oc2ccc(cc2Cl)[C@H]1O [VANCOMYCIN]				0.25 (≈ 0.173 µM)	0.125 (≈ 0.0863 µM)
